Data set [1] deals with T1, TfIMPDH (Tritrichomonas foetus, UniProt P50097).
T1 sequence (P50097 1-503): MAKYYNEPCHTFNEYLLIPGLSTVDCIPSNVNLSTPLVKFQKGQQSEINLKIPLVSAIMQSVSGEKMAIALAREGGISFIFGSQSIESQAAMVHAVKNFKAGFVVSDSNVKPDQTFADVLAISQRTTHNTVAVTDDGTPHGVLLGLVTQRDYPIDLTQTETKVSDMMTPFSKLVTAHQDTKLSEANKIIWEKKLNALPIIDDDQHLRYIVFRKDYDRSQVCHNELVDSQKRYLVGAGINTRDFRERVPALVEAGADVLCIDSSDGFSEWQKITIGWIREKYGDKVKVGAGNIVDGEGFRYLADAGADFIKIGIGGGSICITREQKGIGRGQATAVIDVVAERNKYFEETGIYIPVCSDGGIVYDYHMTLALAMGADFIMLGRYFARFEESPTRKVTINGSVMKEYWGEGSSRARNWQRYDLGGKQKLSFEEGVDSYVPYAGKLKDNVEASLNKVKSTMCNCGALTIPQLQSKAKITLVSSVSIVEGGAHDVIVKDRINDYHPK
As to conditions: refs 14 and 23; cited from earlier work.

Data set [2] concerns the target T2, CpIMPDH (Cryptosporidium parvum, UniProt Q8T6T2).
T2 sequence (Q8T6T2 1-400): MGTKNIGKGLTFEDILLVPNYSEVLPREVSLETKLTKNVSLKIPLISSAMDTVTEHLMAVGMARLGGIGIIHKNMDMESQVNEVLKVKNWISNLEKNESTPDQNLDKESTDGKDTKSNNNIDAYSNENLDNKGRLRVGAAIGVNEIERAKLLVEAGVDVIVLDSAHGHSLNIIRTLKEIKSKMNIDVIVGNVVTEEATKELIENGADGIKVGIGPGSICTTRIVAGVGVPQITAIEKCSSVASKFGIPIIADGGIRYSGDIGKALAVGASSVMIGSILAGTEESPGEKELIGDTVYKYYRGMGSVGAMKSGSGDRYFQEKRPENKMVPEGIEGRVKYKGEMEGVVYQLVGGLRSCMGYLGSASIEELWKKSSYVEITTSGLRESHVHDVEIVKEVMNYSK
The experiment in a line: Equilibrium dissociation constants by intrinsic protein fluorescence. As to conditions: for Kd: free enzyme, 50 mM Tris-HCl, pH 8.0, 100 mM KCl, 1 mM DTT, 25 °C. Type of data set: binding.

Data set [3] concerns the target T2, CpIMPDH. The data set can be described thus: Steady-state kinetics of CpIMPDH. In kind it is biochemical. As to conditions: for D2Okcat (solvent deuterium isotope effect on kcat): dinucleotide varied, 500 μM IMP, H2O vs D2O.
Data set [4] concerns the target T2, CpIMPDH. To be noted: cited from earlier work.
The target of data set [5] is T3, hIMPDH2 (Homo sapiens, UniProt P12268). As to conditions: cited from earlier work.
Data set [6] deals with T2, CpIMPDH. The data set can be described thus: XMP binding kinetics by stopped-flow protein fluorescence. To be noted: 0.4 μM enzyme, 30 or 120 μM XMP, 25 °C.
The target of data set [7] is T1, TfIMPDH. The experiment in a line: Inhibition by ligands of the dinucleotide site, TfIMPDH. Type of data set: biochemical.
The target in data set [8] is T3, hIMPDH2. The data set can be described thus: Pre-steady-state kinetics and global fits of the hIMPDH2 reaction. In kind it is biochemical. To be noted: for Kapp ([NAD^+] at 1/2 kmax) / kmax/Kapp / kmax: fluorescence; for kmax: NAD^+ varied, 4 μM enzyme.
Data set [9] addresses T3, hIMPDH2. The experiment in a line: Steady-state kinetics of hIMPDH2. To be noted: NAD^+ varied, 400 μM IMP, H2O vs D2O. In kind it is biochemical. In outline: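 Buffer was 50 mM Tris-HCl pH 8.0, 100 mM KCl, 1 mM DTT, made in H2O or D2O, with D2O meter readings adjusted by adding 0.4. Runs were at 25 °C. […] Steady-state parameters came from eq 2.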
Data set [10] addresses T3, hIMPDH2. To be noted: cited from earlier work. This is another data set of the same source.
For data set [11], the target named is T2, CpIMPDH. The data set can be described thus: Pre-steady-state kinetics and global fits of the CpIMPDH reaction. Type of data set: biochemical.
Substrate in data set [12]: NC(=O)c1ccc[n+]([C@@H]2O[C@H](COP(=O)([O-])OP(=O)(O)OC[C@H]3O[C@@H](n4cnc5c(N)ncnc54)[C@H](O)[C@@H]3O)[C@@H](O)[C@H]2O)c1
Described as above. In kind it is biochemical, Cryptosporidium parvum. To be noted: other: calculated from global-fit rate constants (eq 12).

Data on 8 molecules can be found in publication PMC2646883 (Biochemistry, 2008).

Where “and” joins values, the source holds several entries; their conditions need not be identical. Identical values can stand only once. Like-named read-outs stand apart in the source and are kept apart here. Some results are limits rather than exact numbers.

What is called Ki is a dissociation constant, usually derived from enzyme kinetics or from competition with a known ligand. As to `NC(=O)c1csc([C@@H]2O[C@H](CO)[C@@H](O)[C@H]2O)n1` [Tz, 2-β-D-ribofuranosylthiazole-4-carboxamide], on TfIMPDH [1], the Ki was 50000 ± 10000 µM.

As a reminder, the Kd is a measure of binding affinity in units of concentration. Consider `NC(=O)C1=CN([C@@H]2O[C@H](COP(=O)(O)OP(=O)(O)OC[C@H]3O[C@@H](n4cnc5c(N)ncnc54)[C@H](O)[C@@H]3O)[C@@H](O)[C@H]2O)C=CC1` [NADH, reduced nicotinamide adenine dinucleotide], for which the Kd on CpIMPDH [2] worked out at 2.3 ± 0.2 µM. The “factor of greater affinity of NADH than NAD^+” value at CpIMPDH [2] (ratio of Kd values) worked out at 6.

By Km is commonly meant the substrate concentration at which the rate is half of its maximum. For `CC(=O)c1ccc[n+]([C@@H]2O[C@H](COP(=O)([O-])OP(=O)(O)OC[C@H]3O[C@@H](n4cnc5c(N)ncnc54)[C@H](O)[C@@H]3O)[C@@H](O)[C@H]2O)c1` [APAD^+, 3-acetylpyridine adenine dinucleotide], the “D2Okcat (solvent deuterium isotope effect on kcat)” value at CpIMPDH [3] was 3.3 and 3.3 ± 0.1. On CpIMPDH [3] (read-out: KM dinucleotide, pH 8.0, 25 °C, APAD^+ at saturating IMP (500 μM)), the Km came to 190 ± 9 µM.

Take `Nc1ncnc2c1ncn2[C@@H]1O[C@H](COP(=O)(O)OP(=O)(O)O)[C@@H](O)[C@H]1O` [ADP, adenosine-5′-diphosphate]: the values for the Ki at CpIMPDH [4] and on TfIMPDH [1] were 42000 ± 6000 µM and 31000 ± 2000 µM, respectively.

Regarding `O=c1[nH]c(=O)c2ncn([C@@H]3O[C@H](COP(=O)(O)O)[C@@H](O)[C@H]3O)c2[nH]1` [XMP, xanthosine 5′-monophosphate], the Kd at hIMPDH2 [5] was 140 µM; on CpIMPDH [2] (Kd) it was 5.6 ± 0.6 µM. Also, the “rate of XMP binding / release (too fast to measure)” value at CpIMPDH [6] is no less than 200 s⁻¹.

As to `NC(=O)c1ccc[n+]([C@@H]2O[C@H](COP(=O)([O-])OP(=O)(O)OC[C@H]3O[C@@H](n4cnc5c(N)ncnc54)[C@H](O)[C@@H]3O)[C@@H](O)[C@H]2O)c1` [NAD^+, nicotinamide adenine dinucleotide], the Kd at TfIMPDH [7] was 70 µM; at hIMPDH2 [8] (Kintr (intrinsic binding constant), NAD^+, derived from the global fits, Kc ≤0.2), 590 µM; on CpIMPDH [11] (Kintr (intrinsic binding constant), NAD^+, derived from the global fits, Kc = 4) it was 300 µM; on CpIMPDH [2] (Kd) it was 14 ± 1 µM. Further, the “Kapp ([NAD^+] at 1/2 kmax)” value was found to be 86 ± 5 µM on hIMPDH2 [8] (burst phase); 68 ± 1 µM on hIMPDH2 [8] (lag phase); 510 ± 90 µM at CpIMPDH [11] (monitored by absorbance, 500 μM IMP); 290 ± 60 µM at CpIMPDH [11] (monitored by fluorescence, 500 μM IMP). Also, the kmax/Kapp worked out at 140000 M⁻¹ s⁻¹ on hIMPDH2 [8] (burst phase), 340000 M⁻¹ s⁻¹ on hIMPDH2 [8] (lag phase), 80000 M⁻¹ s⁻¹ at CpIMPDH [11] (monitored by absorbance) and 56000 M⁻¹ s⁻¹ at CpIMPDH [11] (monitored by fluorescence). Moreover, the kmax on hIMPDH2 [8] (burst phase) came out at 12 ± 1 s⁻¹; on hIMPDH2 [8] (lag phase), 23 ± 1 s⁻¹. The “D2Okcat (solvent deuterium isotope effect on kcat)” value on hIMPDH2 [9] is 1.8 ± 0.1; on CpIMPDH [3], 2.6 and 2.6 ± 0.1. Moreover, the kcat at hIMPDH2 [10] (NAD^+ reaction, pH 8.0, 25 °C) was 0.39 ± 0.01 ^c s^−1. Also, at hIMPDH2 [10] (read-out: KM dinucleotide), the Km is 6 ± 1 µM. Also, the “k12/k11 = Kii (NAD^+ binding to E-XMP*)” value on hIMPDH2 [10] (value fixed for global fitting) is 590 µM. Moreover, the Kii on TfIMPDH [1] is recorded as 6.8 ± 1.8 mM. The “kmax (maximal kobs of burst, kburst)” value on CpIMPDH [11] (monitored by absorbance, NAD^+ varied, 500 μM IMP) was found to be 41 ± 2 s⁻¹. Further, on CpIMPDH [11] (monitored by fluorescence, NAD^+ varied, 500 μM IMP), the “kmax (maximal kobs of burst)” value was 16 s⁻¹ and 16 ± 1 s⁻¹.

For `Nc1nc2c(ncn2[C@@H]2O[C@H](COP(=O)(O)O)[C@@H](O)[C@H]2O)c(=O)[nH]1` [GMP, guanosine monophosphate], the Kd on CpIMPDH [2] is 4.8 ± 0.6 µM.

B1: CpIMPDH (Cryptosporidium parvum) (protein)
chain: T2 sequence (Q8T6T2 1-400)
Turning to B1, in data set [12], the Km was 40 µM.
